This is an account of results in ChEMBL document CHEMBL4028818, “Tricyclic 4,4-dimethyl-3,4-dihydrochromeno[3,4-d]imidazole derivatives as microsomal prostaglandin E2 synthase-1 (mPGES-1) inhibitors: SAR and in vivo efficacy in hyperalgesia pain model” (Bioorg Med Chem Lett, 2017).

The term inhibition denotes the share of the control response that was lost under treatment. By pIC50 is commonly meant −log10 of the IC50, conventionally taken in molar units.

Holding throughout (assay type): cell-based
In experiment [1] the target is T1, Prostaglandin E synthase (Homo sapiens) (UniProt O14684).
T1 sequence (whole entry): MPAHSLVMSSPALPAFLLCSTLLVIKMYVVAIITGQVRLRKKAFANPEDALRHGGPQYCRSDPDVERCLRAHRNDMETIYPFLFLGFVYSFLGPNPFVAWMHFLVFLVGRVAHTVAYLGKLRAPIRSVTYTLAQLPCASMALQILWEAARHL
The experiment in a line: Inhibition of recombinant human mPGES-1 expressed in CHO cells assessed as reduction in PGE2 formation at 1 uM using PGH2 a substrate preincubated for 10 mins followed by substrate addition measured after 1 min relative to control. Summed up:
(§1)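 mPGES-1 enzyme inhibition. % inhibition values are means of two experiments in duplicate. IC50 values were derived from graphs of at least two experiments in duplicate.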

Experiment [2] deals with T1, Prostaglandin E synthase (Homo sapiens). In words: Inhibition of recombinant human mPGES-1 expressed in CHO cells assessed as reduction in PGE2 formation at 10 uM using PGH2 a substrate preincubated for 10 mins followed by substrate addition measured after 1 min relative to control. Summed up: as §1
For a further experiment, the target named is T2, Prostaglandin E synthase (Homo sapiens, UniProt O14684).
T2 sequence (O14684 whole entry): T1 sequence (whole entry)
In words: Inhibition of recombinant human mPGES-1 expressed in CHO cells assessed as reduction in PGE2 formation using PGH2 a substrate preincubated for 10 mins followed by substrate addition measured after 1 min. Summed up:
as §1

pIC50: −log10 of the molar value.

Regarding `CC1(C)Oc2nc(C#Cc3c(F)cccc3C(F)(F)F)ccc2-c2nc(-c3c(F)cccc3Cl)[nH]c21`, the inhibition was determined as 75% in experiment [1] and 76% in experiment [2]. `CC1(C)Oc2cc(C#Cc3ccc(C(F)(F)F)cn3)ccc2-c2nc(-c3c(F)cccc3Cl)[nH]c21`: the pIC50 at Prostaglandin E synthase was 6.49. Take `CC1(C)Oc2cc(Br)ccc2-c2[nH]c(-c3c(F)cccc3Cl)nc21`: the inhibition in experiment [1] came to 40.8%; in experiment [2], 94.1%. As for `CC1(C)Oc2cc(C#Cc3cncnc3)ccc2-c2nc(-c3c(F)cccc3Cl)[nH]c21`, on Prostaglandin E synthase, the pIC50 is 6.10. Still for that read-out and setting: in the case of `CC1(C)Oc2nc(C#Cc3ccccc3C(F)(F)F)ccc2-c2nc(-c3c(F)cccc3Cl)[nH]c21` it was 6.39; in that of `CC1(C)Oc2cc(C#Cc3cc(C(F)(F)F)ccc3Cl)ccc2-c2nc(-c3c(Cl)cncc3Cl)[nH]c21`, 7.48; in that of `CC1(C)Oc2cc(C#Cc3cccc(Cl)c3)ccc2-c2nc(-c3c(F)cccc3Cl)[nH]c21`, 7.41. With `CC1(C)Oc2cc(C(=O)Nc3cccc(C(F)(F)F)c3)ccc2-c2[nH]c(-c3c(F)cccc3Cl)nc21`, the inhibition amounted to 70.4% in experiment [1] and 83.6% in experiment [2]. Consider `CC1(C)Oc2cc(C#Cc3ccccc3C(F)(F)F)ccc2-c2nc(-c3c(F)cncc3Cl)[nH]c21`, for which the pIC50 on Prostaglandin E synthase is 6.77. Turning to `CC1(C)Oc2cc(C#Cc3ccccc3Cl)ccc2-c2nc(-c3c(F)cccc3Cl)[nH]c21`, the negative logarithm of the IC50 (pIC50) on Prostaglandin E synthase is 7.19. In the case of `Cc1csc(NC(=O)c2ccc3c(c2)OC(C)(C)c2nc(-c4c(F)cccc4Cl)[nH]c2-3)n1`, the inhibition in experiment [1] was 52.8%; in experiment [2], 67.2%.

For `CC1(C)Oc2cc(C#Cc3ccc(C(F)(F)F)cc3)ccc2-c2[nH]c(-c3c(F)cccc3Cl)nc21`, on Prostaglandin E synthase, the negative logarithm of the IC50 (pIC50) is 7.21. With `CC1(C)Oc2cc(C(=O)NC3CCCCC3)ccc2-c2nc(-c3c(F)cccc3Cl)[nH]c21`, the inhibition in experiment [1] was determined as 56%; in experiment [2], 68%. Regarding `CC1(C)Oc2cc(C#Cc3c(Cl)cccc3Cl)ccc2-c2nc(-c3c(F)cccc3Cl)[nH]c21`, the pIC50 at Prostaglandin E synthase is 7.95. For the molecule `CC1(C)Oc2cc(-c3ccc(OC(F)(F)F)cc3)ccc2-c2[nH]c(-c3c(F)cccc3Cl)nc21`, the values for the inhibition in experiment [1] and in experiment [2] were 70.1% and 86.9%, respectively.

Take `Cc1cnc(C#Cc2ccc3c(c2)OC(C)(C)c2[nH]c(-c4c(F)cccc4Cl)nc2-3)s1`: the negative logarithm of the IC50 (pIC50) on Prostaglandin E synthase is 6.33.

With `CC1(C)Oc2cc(C#Cc3ccc(C(F)(F)F)cc3Cl)ccc2-c2nc(-c3c(F)cncc3Cl)[nH]c21`, on Prostaglandin E synthase, the pIC50 is 7.13.

Regarding `CC1(C)Oc2cc(C#Cc3ccncc3F)ccc2-c2nc(-c3c(F)cccc3Cl)[nH]c21`, the negative-log IC50 (pIC50) on Prostaglandin E synthase was 6.19. Consider `CC1(C)Oc2cc(C#Cc3cccc(C(F)(F)F)c3)ccc2-c2nc(-c3c(F)cccc3Cl)[nH]c21`, for which the pIC50 on Prostaglandin E synthase was 7.53.

`CC1(C)Oc2cc(C#Cc3ccc(C(F)(F)F)cc3Cl)ccc2-c2nc(-c3c(F)cccc3Cl)[nH]c21`: the pIC50 on Prostaglandin E synthase is 7.55. As for `CC1(C)Oc2cc(C#Cc3ccccc3C(F)(F)F)ccc2-c2nc(-c3c(Cl)cncc3Cl)[nH]c21`, the negative-log IC50 (pIC50) on Prostaglandin E synthase was 7.09.

As for `CC1(C)Oc2cc(-c3ccc(Cl)cc3)ccc2-c2[nH]c(-c3c(F)cccc3Cl)nc21`, the inhibition in experiment [1] was determined as 76%; in experiment [2] it was 94.8%. Consider `CC1(C)Oc2cc(C#Cc3cc(F)ccc3C(F)(F)F)ccc2-c2nc(-c3c(Cl)cncc3Cl)[nH]c21`, for which the pIC50 on Prostaglandin E synthase was 7.50. For `CC1(C)Oc2cc(-c3nc(C4CC4)no3)ccc2-c2[nH]c(-c3c(F)cccc3Cl)nc21`, the inhibition worked out at 89% in experiment [1] and 98.6% in experiment [2]. On to `CC1(C)Oc2cc(C#Cc3ccc(Cl)cc3)ccc2-c2nc(-c3c(F)cccc3Cl)[nH]c21`, for which, on Prostaglandin E synthase, the pIC50 is 7.42. Same read-out and setting: the same measure for `CC1(C)Oc2cc(C#Cc3ccccc3)ccc2-c2nc(-c3c(F)cccc3Cl)[nH]c21`: 7.08. Turning to `CC1(C)Oc2nc(C#Cc3cc(C(F)(F)F)ccc3Cl)ccc2-c2nc(-c3c(F)cccc3Cl)[nH]c21`, the inhibition turned out to be 65% in experiment [1] and 63% in experiment [2].

Consider `CC1(C)Oc2cc(C#Cc3cccc(Cl)c3Cl)ccc2-c2nc(-c3c(F)cccc3Cl)[nH]c21`, for which the pIC50 on Prostaglandin E synthase was 7.45.
